Assay results taken from ChEMBL document CHEMBL1122281, “Synthesis and antifilarial activity of N-[4-[[4-alkoxy-3-[(dialkylamino)methyl]phenyl]amino]- 2-pyrimidinyl]-N'-phenylguanidines” (J Med Chem, 1983).

Key:
Litomosoides carinii [1] = experiment: Antifilarial activity against Litomosoides carinii infections in the Jird at dose 100 mg/kg administered orally; assay type: functional; conditions: route oral
Summary of the method: (§1)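 L. carinii-infected jirds were dosed. Survivors were killed 55–70 days after the first dose, and the pleural and peritoneal cavities were searched for adult worms. Live worms at autopsy were scored as a percentage relative to sham-dosed controls. Adult worm reduction above 60% was the activity criterion.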

Litomosoides carinii [2] = experiment: Antifilarial activity against Litomosoides carinii infections in the Jird at dose 25 mg/kg administered orally; assay type: functional; conditions: route oral; summary of the method: as §1
[3] = Antifilarial activity against Litomosoides carinii infections in the Jird at dose 100 mg/kg administered subcutaneously; two or more animals died prematurely considered to be drug toxicity.; assay type: organism-based, Meriones unguiculatus; parameters: dose 100 mg/kg, route subcutaneous; conditions: gerbil, in vivo, sc
Summary of the method: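 Jirds infected with Litomosoides carinii. Surviving animals killed 55–70 days after first drug dose; pleural and peritoneal cavities searched for adult worms. Live worm count at autopsy scored as percentage relative to sham-dosed controls. Activity criterion: adult worm reduction exceeding 60%.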

Litomosoides carinii [4] = experiment: Antifilarial activity against Litomosoides carinii infections in the Jird at dose 25 mg/kg administered subcutaneously; assay type: functional; conditions: route subcutaneous; summary of the method: as §1
Litomosoides carinii [5] = experiment: Antifilarial activity against Litomosoides carinii infections in the Jird at dose 3 mg/kg administered orally; assay type: functional; conditions: route oral; summary of the method: as §1
Litomosoides carinii [6] = experiment: Antifilarial activity against Litomosoides carinii infections in the Jird at dose 6 mg/kg administered subcutaneously; assay type: functional; conditions: route subcutaneous; summary of the method: as §1
Litomosoides carinii [7] = experiment: (§2) Antifilarial activity against Litomosoides carinii infections in the Jird at dose 100 mg/kg administered subcutaneously; assay type: functional; conditions: route subcutaneous; summary of the method: as §1
Litomosoides carinii [8] = experiment: as §2; assay type: functional; conditions: route subcutaneous; summary of the method: as §1; remark: listed apart in the source
Litomosoides carinii [9] = experiment: Antifilarial activity against Litomosoides carinii infections in the Jird at dose 200 mg/kg administered orally; assay type: functional; conditions: route oral; summary of the method: as §1
Litomosoides carinii [10] = experiment: Antifilarial activity against Litomosoides carinii infections in the Jird at dose 400 mg/kg administered subcutaneously; assay type: functional; conditions: route subcutaneous; summary of the method: as §1
Litomosoides carinii [11] = experiment: Antifilarial activity against Litomosoides carinii infections in the Jird at dose 400 mg/kg administered orally; assay type: functional; conditions: route oral; summary of the method: as §1
Litomosoides carinii [12] = experiment: Antifilarial activity against Litomosoides carinii infections in the Jird at dose 100 mg/kg administered subcutaneously; conditions: route subcutaneous
Litomosoides carinii [13] = experiment: Antifilarial activity against Litomosoides carinii infections in the Jird at dose 600 mg/kg administered orally; assay type: functional; conditions: route oral; summary of the method: as §1
Litomosoides carinii [14] = experiment: Antifilarial activity against Litomosoides carinii infections in the Jird at dose 200 mg/kg administered subcutaneously; assay type: functional; conditions: route subcutaneous; summary of the method: as §1
Litomosoides carinii [15] = experiment: Antifilarial activity against Litomosoides carinii infections in the Jird at dose 50 mg/kg administered subcutaneously; assay type: functional; conditions: route subcutaneous; summary of the method: as §1
Litomosoides carinii [16] = experiment: Antifilarial activity against Litomosoides carinii infections in the Jird at dose 6.25 mg/kg administered subcutaneously; assay type: functional; conditions: route subcutaneous; summary of the method: as §1
Litomosoides carinii [17] = experiment: Antifilarial activity against Litomosoides carinii infections in the Jird at dose 1.56 mg/kg administered subcutaneously; assay type: functional; conditions: route subcutaneous; summary of the method: as §1
Litomosoides carinii [18] = experiment: Antifilarial activity against infections of Litomosoides carinii in the Jird by oral route(dose (mg/kg) is given in parentheses); assay type: functional; summary of the method: as §1

CCNCc1cc(Nc2cc(C(F)(F)F)nc(/N=C(\N)Nc3ccc(Cl)cc3)n2)ccc1OC
Reduction of live worms (Litomosoides carinii [1]): 100% | Reduction of live worms (Litomosoides carinii [2]): 94% | Animals dead [3]: > 2 | Reduction of live worms (Litomosoides carinii [4]): 100% | Reduction of live worms (Litomosoides carinii [5]): 81% | Reduction of live worms (Litomosoides carinii [6]): 92%

CCN(CC)Cc1cc(Nc2cc(C)nc(/N=C(\N)Nc3cc(Cl)cc(Cl)c3)n2)ccc1O
Reduction of live worms (Litomosoides carinii [7]): 68% | Animals dead [3]: > 2 | Reduction of live worms (Litomosoides carinii [8]): 0%

CN1CCN(Cc2cc(Nc3cc(C(F)(F)F)nc(/N=C(\N)Nc4ccc(Cl)c(Cl)c4)n3)ccc2O)CC1
Reduction of live worms (Litomosoides carinii [1]): 100% | Reduction of live worms (Litomosoides carinii [9]): 100% | Reduction of live worms (Litomosoides carinii [2]): 100% | Animals dead [3]: > 2 | Reduction of live worms (Litomosoides carinii [5]): 0% | Reduction of live worms (Litomosoides carinii [10]): 99% | Reduction of live worms (Litomosoides carinii [11]): 100%

CCOc1ccc(Nc2nc(/N=C(\N)Nc3ccc(Cl)c(Cl)c3)nc3c2CCCC3)cc1CN(CC)CC
Reduction of live worms (Litomosoides carinii [2]): 54% | Animals dead [3]: > 2 | Reduction of live worms (Litomosoides carinii [12]): 0%

CCCCN(CC)CCNc1cc(C)nc(/N=C(\N)Nc2ccc(Cl)c(Cl)c2)n1
Reduction of live worms (Litomosoides carinii [13]): 66%

CN1CCN(Cc2cc(Nc3cc(C(F)(F)F)nc(/N=C(\N)Nc4ccc(C(F)(F)F)cc4)n3)ccc2O)CC1
Reduction of live worms (Litomosoides carinii [1]): 100% | Reduction of live worms (Litomosoides carinii [14]): 96% | Reduction of live worms (Litomosoides carinii [2]): 40% | Reduction of live worms (Litomosoides carinii [5]): 5%

CCN(CC)C(=O)N1CCN(C)CC1 [DIETHYLCARBAMAZINE]
Reduction of live worms (Litomosoides carinii [7]): 100% | Reduction of live worms (Litomosoides carinii [15]): 89%

COC(=O)Nc1nc2cc(C(=O)c3ccccc3)ccc2[nH]1 [MEBENDAZOLE]
Reduction of live worms (Litomosoides carinii [4]): 100% | Reduction of live worms (Litomosoides carinii [16]): 100% | Reduction of live worms (Litomosoides carinii [17]): 97%

Cc1ccc(C(=O)Nc2ccc(S(=O)(=O)O)c3cc(S(=O)(=O)O)cc(S(=O)(=O)O)c23)cc1NC(=O)c1cccc(NC(=O)Nc2cccc(C(=O)Nc3cc(C(=O)Nc4ccc(S(=O)(=O)O)c5cc(S(=O)(=O)O)cc(S(=O)(=O)O)c45)ccc3C)c2)c1 [SURAMIN]
Reduction of live worms (Litomosoides carinii [18]): 98%
